Active and inactive are the calls of the source. The calls are words filed in the database; no cut-off is given here.
Key:
[1] = target: T1, Peroxisome proliferator-activated receptor alpha (Homo sapiens) (UniProt Q07869); experiment: Agonist activity at human PPARalpha ligand binding domain expressed in human Hep G2 cells co-transfected with Gal4-DBD by luciferase reporter gene assay; type: cell-based; settings: HepG2
T1 sequence (whole entry): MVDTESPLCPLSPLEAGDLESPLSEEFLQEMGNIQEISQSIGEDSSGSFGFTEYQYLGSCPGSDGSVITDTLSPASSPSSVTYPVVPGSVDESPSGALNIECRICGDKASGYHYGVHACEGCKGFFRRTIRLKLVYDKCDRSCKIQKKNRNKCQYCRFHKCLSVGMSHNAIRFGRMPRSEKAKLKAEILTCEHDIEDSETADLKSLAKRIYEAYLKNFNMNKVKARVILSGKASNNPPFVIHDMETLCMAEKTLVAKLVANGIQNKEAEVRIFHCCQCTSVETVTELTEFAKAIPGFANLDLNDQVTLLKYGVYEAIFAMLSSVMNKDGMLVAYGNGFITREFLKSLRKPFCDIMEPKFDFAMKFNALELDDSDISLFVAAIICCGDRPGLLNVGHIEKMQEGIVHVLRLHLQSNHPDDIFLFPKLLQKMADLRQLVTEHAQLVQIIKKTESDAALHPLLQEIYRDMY
Summary of the method: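 Gal4-LBD fusion vector (50 ng) was co-transfected with pGal4UAS-luciferase (100 ng) and pCMVβ β-galactosidase normalizer (300 ng) into HepG2 cells by calcium phosphate for 4 h. Cells were washed, then given serum-free DMEM/F-12 with ligand or 0.1% ethanol vehicle for 20 h. Luciferase was normalized to β-galactosidase.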

[2] = target: T2, Peroxisome proliferator-activated receptor alpha (Mus musculus) (UniProt P23204); experiment: (§1) Agonist activity at mouse PPARalpha ligand binding domain expressed in human Hep G2 cells co-transfected with Gal4-DBD by luciferase reporter gene assay; type: cell-based; settings: HepG2
T2 sequence (whole entry): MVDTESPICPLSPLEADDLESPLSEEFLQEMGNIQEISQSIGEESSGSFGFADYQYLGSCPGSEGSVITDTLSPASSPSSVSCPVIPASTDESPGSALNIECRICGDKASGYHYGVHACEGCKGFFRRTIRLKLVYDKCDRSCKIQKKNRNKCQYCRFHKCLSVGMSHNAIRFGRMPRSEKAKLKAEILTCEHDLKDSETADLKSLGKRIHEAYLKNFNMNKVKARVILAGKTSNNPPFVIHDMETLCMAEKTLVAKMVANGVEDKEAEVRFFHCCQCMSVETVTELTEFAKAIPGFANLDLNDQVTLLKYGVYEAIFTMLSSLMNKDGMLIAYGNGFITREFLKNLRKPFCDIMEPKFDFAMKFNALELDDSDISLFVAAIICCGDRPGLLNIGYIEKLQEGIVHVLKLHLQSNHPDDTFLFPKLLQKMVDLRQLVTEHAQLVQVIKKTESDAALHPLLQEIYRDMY

HepG2 = experiment: Increase in transcriptional activity of ROR ligand binding domain expressed in human Hep G2 cells co-transfected with Gal4-DBD by luciferase reporter gene assay; type: cell-based
Summary of the method: (§2)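 HepG2 cells transfected for 4 h by calcium phosphate coprecipitation with 100 ng pGal4UAS-luciferase, 50 ng Gal4-LBD receptor vector and 300 ng CMV-β-galactosidase plasmid for normalization. Cells were washed in PBS, then refed with serum-free DMEM/F-12 containing penicillin/streptomycin and compound or 0.1% ethanol vehicle for 20 h. Luciferase read-out was normalized to β-galactosidase. Experiments were repeated at least three times.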

[3] = target: T3, Oxysterols receptor LXR-alpha (Homo sapiens) (UniProt Q13133); experiment: Increase in transcriptional activity of LXRalpha ligand binding domain expressed in human Hep G2 cells co-transfected with Gal4-DBD by luciferase reporter gene assay; type: cell-based; settings: HepG2; summary of the method: as §2
T3 sequence (whole entry): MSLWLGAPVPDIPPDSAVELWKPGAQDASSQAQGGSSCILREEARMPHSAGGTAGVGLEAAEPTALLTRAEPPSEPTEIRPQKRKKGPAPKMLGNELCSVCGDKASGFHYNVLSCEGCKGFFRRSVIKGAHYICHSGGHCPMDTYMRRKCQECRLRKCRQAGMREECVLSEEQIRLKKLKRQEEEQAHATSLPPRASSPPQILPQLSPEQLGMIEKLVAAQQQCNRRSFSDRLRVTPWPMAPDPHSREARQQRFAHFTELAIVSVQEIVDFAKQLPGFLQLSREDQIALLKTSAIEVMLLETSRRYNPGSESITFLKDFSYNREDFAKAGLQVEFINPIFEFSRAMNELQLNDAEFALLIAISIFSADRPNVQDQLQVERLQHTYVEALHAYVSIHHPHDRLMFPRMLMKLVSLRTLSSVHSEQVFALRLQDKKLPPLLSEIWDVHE

[4] = target: T4, Peroxisome proliferator-activated receptor alpha (Mus musculus, UniProt P23204); experiment: as §1; type: cell-based, HepG2
T4 sequence (P23204 whole entry): T2 sequence (whole entry)

Activity [1] | Activity [2] | Activity [3] | EC50 [4] [nM] | SMILES | Activity (HepG2)
inactive | inactive | – | – | O=C(O)[C@@H](Cc1ccccc1)Oc1ccc(-c2ccccc2)cc1 | –
– | – | inactive | 260 | O=C(O)[C@H](Cc1ccccc1)Oc1ccc(-c2ccccc2)cc1 | inactive

Reference: ChEMBL document CHEMBL1151755, “Crystal structure of the peroxisome proliferator-activated receptor gamma (PPARgamma) ligand binding domain complexed with a novel partial agonist: a new region of the hydrophobic pocket could be exploited for drug design” (J Med Chem, 2008)
